ChEMBL document CHEMBL1123469, “Synthesis and activity of 6-aryl-3-(hydroxypolymethyleneamino)pyridazines in animal models of epilepsy” (1986)

How the values were obtained:
Assay type in all cases: functional
Mus musculus [1] = assay: Compound was evaluated for the sedative property by the rotarod test at 150 mg/kg
In short: (§1)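 Motor coordination was tested on the rotorod in groups of 10 female Swiss CD1 mice (18-23 g). Drug or vehicle was given orally, test compounds in dilute HCl (pH 3), 60 min before testing.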

Mus musculus [2] = assay: Evaluated for Bicuculline-induced lethality (anticonvulsant activity) when administered orally in mice.; details: po
In short: (§2)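 Female Swiss albino CD1 mice (18-23 g), oral dosing (20 mL/kg); test compounds dissolved in dilute HCl (pH 3), reference drugs suspended in 5% gum tragacanth. Bicuculline challenge, scoring protection from seizures and from lethality. […] Weakly active agents reported as percent protected at the stated dose.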

Mus musculus [3] = assay: Evaluated for anticonvulsant activity when administered orally in mice by Maximal electroshock (MES).; details: po
In short: (§3)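 Female Swiss CD1 mice (18-23 g), groups of 10, were dosed orally at 20 mL/kg. Test compounds were given in dilute HCl (pH 3) and references in 5% gum tragacanth, 60 min before a 60-V alternating current for 0.3 s through corneal electrodes. Protection meant abolition of the hindlimb tonic extensor component.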

Mus musculus [4] = assay: Compound was evaluated for the sedative property by the rotarod test at 20 mg/kg; in short: as §1
Mus musculus [5] = assay: Evaluated for Bicuculline-induced seizures (anticonvulsant activity) when administered orally in mice.; details: po
In short: (§4)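 Female Swiss CD1 mice (18-23 g) were dosed orally at 20 mL/kg, test compounds in dilute HCl (pH 3) and references in gum tragacanth. Protection against bicuculline- or pentylenetetrazole-induced clonic/tonic seizures and lethality was scored.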

Mus musculus [6] = assay: Compound was evaluated for anticonvulsant activity when administered 250 mg/kg orally in mice Maximal electroshock (MES); details: route oral; in short: as §3
Mus musculus [7] = assay: Compound was evaluated for the sedative property by the rotarod test at 250 mg/kg
In short: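 Rotorod motor-coordination test in female Swiss albino CD1 mice (18-23 g). Groups of 10 mice dosed with test drug or vehicle 60 min before testing; test compounds dissolved in dilute HCl (pH 3).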

Mus musculus [8] = assay: Compound was evaluated for Bicuculline-induced lethality (anticonvulsant activity) when administered 250 mg/kg orally in mice; details: route oral; in short: as §2
Mus musculus [9] = assay: Compound was evaluated for Bicuculline-induced seizures (anticonvulsant activity) when administered 250 mg/kg orally in mice; details: route oral; in short: as §4
Mus musculus [10] = assay: Anticonvulsant activity when administered 100 mg/kg orally in mice Maximal electroshock (MES); details: route oral; in short: as §3
Mus musculus [11] = assay: Evaluated for Bicuculline-induced seizures (anticonvulsant activity) when administered at 100 mg/kg orally in mice.; details: route oral; in short: as §4
Mus musculus [12] = assay: Compound was evaluated for Bicuculline-induced seizures (anticonvulsant activity) when administered 10 mg/kg orally in mice; details: route oral; in short: as §2
Mus musculus [13] = assay: Compound was evaluated for anticonvulsant activity when administered 10 mg/kg orally in mice Maximal electroshock (MES); details: route oral; in short: as §3
Mus musculus [14] = assay: Compound was evaluated for the sedative property by the rotarod test at 10 mg/kg; in short: as §1
Mus musculus [15] = assay: Compound was evaluated for anticonvulsant activity when administered 1 mg/kg orally in mice Maximal electroshock (MES); details: route oral; in short: as §3
Mus musculus [16] = assay: Compound was evaluated for Bicuculline-induced seizures (anticonvulsant activity) when administered 1 mg/kg orally in mice; details: route oral; in short: as §2
Mus musculus [17] = assay: Compound was evaluated for the sedative property by the rotarod test at 1 mg/kg; in short: as §1
Rattus norvegicus = organism: Rattus norvegicus; assay: Antagonist activity to generalized seizures kindled amygdaloid seizures in rats
In short: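 Male Sprague-Dawley rats (200-500 g), groups of 10, carried platinum electrodes in the right basolateral amygdala. They counted as kindled after stage-5 seizures on 3 consecutive days at 30-90 μA. A control stimulation was followed by an oral dose (5 mL/kg) and restimulation 1 h later. After-discharge duration and Racine seizure stage were compared with vehicle.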

Mus musculus [18] = assay: Anticonvulsant activity in Clonic seizures when administered orally in mice; details: po; in short: as §4
Mus musculus [19] = organism: Mus musculus; assay: Sedative properties by the rotarod test; in short: as §1
Mus musculus [20] = assay: Anticonvulsant activity in tonic seizures when administered orally in mice; details: po
Mus musculus [21] = assay: Anticonvulsant activity in Maximal electroshock (MES) when administered orally in mice; details: po; in short: as §3
Mus musculus [22] = assay: Compound was evaluated for Bicuculline-induced seizures (anticonvulsant activity)when administered orally in mice; details: po; in short: as §2
Papio hamadryas = organism: Papio hamadryas; assay: Antagonist activity to generalized seizures Photically induced seizures in senegalese Papio papio baboons
In short: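 Naturally photosensitive baboons of both sexes (4-7 kg) were dosed orally, test compounds in dilute HCl (pH 3) and references in 5% gum tragacanth, at 4 mL/kg. They were photically stimulated at hourly intervals afterwards, and the myoclonic response was graded after Killam. Threshold active dose is the first dose that protected at least two of four animals for at least 2 h.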

Mus musculus [23] = assay: Compound was evaluated for Bicuculline-induced lethality (anticonvulsant activity) when administered 20 mg/Kg orally in mice; in short: as §2
Mus musculus [24] = assay: Compound was evaluated for the sedative properties by the rotarod test when 100 mg/Kg was administered in mice; in short: as §1

OC1CCN(c2ccc(-c3cc(Cl)ccc3Cl)nn2)CC1
Protected (Mus musculus [1]): 10%
ED50 (Mus musculus [2]): 101 mg/kg

O=C1CCN(c2ccc(-c3ccc(Cl)cc3Cl)nn2)CC1
ED50 (Mus musculus [2]): 7 mg/kg
ED50 (Mus musculus [3]): 5 mg/kg
Protected (Mus musculus [4]): 50%
ED50 (Mus musculus [5]): 7.3 mg/kg

Oc1ccc(-c2ccc(N3CCC(O)CC3)nn2)cc1
Protected (Mus musculus [6]): 25%
Protected (Mus musculus [7]): 10%
Protected (Mus musculus [8]): 10%
Protected (Mus musculus [9]): 0%

Oc1ccccc1-c1ccc(N2CCC(O)CC2)nn1
Protected (Mus musculus [7]): 0%
Protected (Mus musculus [10]): 0%
Protected (Mus musculus [11]): 0%

OC1CCN(c2ccc(-c3ccccn3)nn2)CC1
Protected (Mus musculus [12]): 0%
Protected (Mus musculus [13]): 0%
Protected (Mus musculus [14]): 20%

CN(C)C(=O)OC1CCN(c2ccc(-c3ccc(Cl)cc3Cl)nn2)CC1
Protected (Mus musculus [15]): 66%
Protected (Mus musculus [16]): 30%
Protected (Mus musculus [17]): 20%

CCC1(c2ccccc2)C(=O)NC(=O)NC1=O [PHENOBARBITAL]
Threshold active dose (Rattus norvegicus): 20 mg/kg
ED50 (Mus musculus [2]): 5.2 mg/kg
ED50 (Mus musculus [18]): 15 mg/kg
ED50 (Mus musculus [19]): 61 mg/kg
ED50 (Mus musculus [20]): 7 mg/kg
ED50 (Mus musculus [21]): 5.4 mg/kg
ED50 (Mus musculus [22]): 5.8 mg/kg
Threshold active dose (Papio hamadryas): 5 mg/kg

O=C1NC(=O)C(c2ccccc2)(c2ccccc2)N1 [PHENYTOIN]
Threshold active dose (Rattus norvegicus): 20 mg/kg
ED50 (Mus musculus [18]): > 80 mg/kg
ED50 (Mus musculus [20]): 7 mg/kg
Protected (Mus musculus [23]): 25%
ED50 (Mus musculus [21]): 23 mg/kg
Protected (Mus musculus [24]): 30%
ED50 (Mus musculus [22]): 11 mg/kg
Threshold active dose (Papio hamadryas): 50 mg/kg

CCCC(CCC)C(=O)[O-].[Na+] [VALPROATE SODIUM]
Threshold active dose (Rattus norvegicus): 200 mg/kg
ED50 (Mus musculus [2]): 246 mg/kg
ED50 (Mus musculus [18]): 363 mg/kg
ED50 (Mus musculus [19]): 406 mg/kg
ED50 (Mus musculus [20]): 201 mg/kg
ED50 (Mus musculus [5]): 274 mg/kg
ED50 (Mus musculus [21]): 324 mg/kg
Threshold active dose (Papio hamadryas): 300 mg/kg
